Data published in ChEMBL document CHEMBL4513216, “Probing the Open Global Health Chemical Diversity Library for Multistage-Active Starting Points for Next-Generation Antimalarials” (ACS Infect Dis, 2020).

Assay: Toxicity liver stage against HepG2, at 10uM
Type: cell-based
Design: test concentration 10 uM, cell line HepG2-A16-CD81EGFP
Conditions: human, HepG2-A16-CD81EGFP cells; read-out: INHIBITION
Procedure, shortened: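 Uninfected HepG2-A16-CD81EGFP cells, 3 × 10^3 per well, 1536-well, plated on prespotted compound at 10 μM final, parasite-free screening media added to match infected plates; puromycin 10 μM positive, DMSO 0.5% negative; run in parallel with 48 h PbLuc assay at 37 °C, 5% CO2; viability by CellTiter-Glo luminescence, normalized to controls.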

| SMILES | cytotoxicity at 10 µM |
| --- | --- |
| CN(C)C(=O)C1OC2(CCN(C(=O)c3ccco3)CC2)c2ccccc21 (centres undefined) | 4.93% |
| CSC1(CNC(=O)NC(C)Cc2cccc(F)c2)CCOCC1 (centres undefined) | -15.6% |
| O=c1cc(Cn2ccnc2)nc2n1CCCN(Cc1ccncc1)C2 | -0.559% |
| O=C(C1CCC2(CCN(CC3CCOCC3)CC2)O1)N1CCCCO1 (centres undefined) | 1.08% |
| Cc1nc(C)c(C(C)NCc2c(C)nn(C)c2N(C)C)s1 (centres undefined) | -4.96% |
| COC(=O)c1ccc(C2SCC(=O)Nc3c2cnn3C(C)(C)C)cc1 (centres undefined) | 2.06% |
| CS(=O)(=O)NC(=O)c1nnn(-c2cccc(F)c2)c1C1CC1 | -3.9% |
| O=C(N[C@@H]1CCN(Cc2cc3ccccc3s2)C[C@H]1O)c1cccnc1 | -7.57% |
| O=C(c1ccc(Cn2cc(Br)cn2)cc1)N1CCOCC1 | -13.6% |
| CCN(CCOC)C(=O)c1cc(COc2ccc3c(c2)CCCC3)on1 | -146% |
| Cc1ccc(N2CC[C@H]3O[C@@H](C(=O)N4CCCO4)CC[C@H]32)nn1 | 0.908% |
| CCCn1nc2c(cc1=O)CN(Cc1nc(-c3ccco3)no1)CC2 | -7.69% |
| Cc1cc(S(=O)(=O)N2CCCc3cc(F)cc(F)c32)sc1C(=O)O | 21.8% |
| Cc1ccc(C(=O)N2CC[C@H]3[C@H]2CCN3CC2CCOCC2)cc1F | -83.3% |
| O=C(Cc1ccccn1)N1CCc2ncnc(NC3CCC3)c2CC1 | 3.25% |
| CCn1cc(-c2cc(C(F)F)nc3sc(C(N)=O)c(N)c23)c(C)n1 | 3.04% |
| Cc1nn(C)cc1-c1cncn1CCc1ccc2c(c1)OCCO2 | 11.5% |
| COc1cc(OC)cc(-c2cccc3c2OC(CN)C3)c1 (centres undefined) | -53% |
| CC(=O)N1CCCC1c1csc(Nc2cnccn2)n1 (centres undefined) | 2.09% |
| Cc1cc(C(=O)NC2CCc3nc(C)cn3C2)[nH]n1 (centres undefined) | -5.15% |
| CCC1=N[C@@]2(CC[C@@H]3CN(S(=O)(=O)N(C)C)C[C@@H]32)C(=O)N1CC(C)C | 10.3% |
| CCN1CCCC1(C)c1nc(C)cc(N)n1 (centres undefined) | -2.17% |

| SMILES | cytotoxicity at 10 µM |
| --- | --- |
| O=C(c1ccoc1)N1CCCC2(CCC(=O)N2Cc2cccnc2)C1 (centres undefined) | -4.41% |
| O=C(CC1CCCCC1)N1C[C@@H]2CC[C@H]1CN(Cc1cccnc1)C2 | -0.662% |
| CC(C)CC(=O)NC1CC2(CCN(CCF)CC2)Oc2ccccc21 (centres undefined) | 1.08% |
| O=C(COc1ccc(Cl)cc1Cl)N1CCCSCC1CN1CCOCC1 (centres undefined) | 4.09% |
| Cn1nc(C#N)c2c1CN(C(=O)c1cccnc1)CCC2 | 2.22% |
| CC(C)c1[nH]c2ncccc2c1CN1CCOCC1 | 0.752% |
| CN(C)c1ncc(-c2cc(C(=O)NC(C)(C)CO)n(CC3CC3)c2)cn1 | -13.4% |
| Cc1ccc(-c2nc(CCNC(=O)NC3CCN(C)CC3)co2)cc1 | -6.71% |
| CN(c1ncnc2c1cnn2C)C1CCCN(c2cccnn2)C1 (centres undefined) | 3.93% |
| Cc1cc(NCc2nnc3n2CCCCC3)n2nc(C)c(C)c2n1 | 5.66% |
| CC(=O)NCc1nnc2n1CCN(c1nc(C)nc3sccc13)CC2 | 15.5% |
| Cn1cc(C(NCCc2ccccn2)c2cccc(F)c2)cn1 (centres undefined) | 9.73% |
| Cc1ccc(N(C)C2CCCN(C(=O)Nc3ccc(F)cc3F)C2)cc1 (centres undefined) | -8.19% |
| CCCN1CC(NC(=O)Nc2nc(C)n(C(C)C)n2)CC1=O (centres undefined) | -3.04% |
| NC1CCN(C(=O)c2c(F)cccc2Br)CC1 | 11.4% |
| Cc1cc(C)nc(N2CCC(c3cc(CCO)[nH]n3)C2)n1 (centres undefined) | 4.15% |
| Cc1csc(CCNc2ccc(C#N)cc2F)n1 | 2.17% |
| CNc1snc(C)c1C(=O)N1CCCC(n2ccnc2C)C1 (centres undefined) | -14.1% |
| CC1CN(Cc2noc(C3CC3)n2)CCN1Cc1nccn1C (centres undefined) | -10% |
| COc1cc(C2CC(=O)c3c(O)cc(O)cc3O2)ccc1O (centres undefined) | -0.537% |
| COc1ccc(S(=O)(=O)N2CCn3cnc(COCC4CC4)c3C2)cc1 | -0.262% |
| Cc1nc(O)cc(C2(C)CCCNC2)n1 (centres undefined) | 2.98% |

| SMILES | cytotoxicity at 10 µM |
| --- | --- |
| O=C(c1ccccn1)N1C[C@H]2CC[C@@H](C1)N(C(=O)CCc1cccs1)C2 | -9% |
| Cc1nc(C)n(CC2CCCN2CC(=O)Nc2ccnn2C(C)C)n1 (centres undefined) | -14% |
| CCS(=O)(=O)N1CCC(c2nccn2Cc2ccncc2)CC1 | -4% |
| N#Cc1cn(CCCN2CCc3ccccc3C2)c(=O)[nH]c1=O | 2.72% |
| CCc1noc(CNc2ccc(CC(=O)N3CCSCC3)cc2)n1 | 3.73% |
| CN(CC(=O)Nc1nncs1)CC1CCCN1c1cccnn1 (centres undefined) | -13.7% |
| CCn1cc(CN2C[C@@H]3CC[C@H]2CN(C(=O)c2cnccn2)C3)cn1 | -8.39% |
| CCc1nccn1C1CCCN(C(=O)c2ccc(OC)c(OC)c2)C1 (centres undefined) | -20.6% |
| CC(C)CCN1CCc2[nH]nc(C(=O)N3CC=CC3)c2C1 | -121% |
| Cc1cccc(CN2C(=O)CO[C@@H]3CN(Cc4nccn4C)C[C@H]32)c1 | -16.7% |
| CCc1noc(CN2CCCN(C(N)=O)CC2)n1 | -4.12% |
| CC(C)C(=O)NS(=O)(=O)c1ccc2c(c1)N(C)CCC2 | -0.447% |
| Cc1noc(CCCNC(=O)N2CCc3ccccc3C2CO)n1 (centres undefined) | 8.69% |
| COCCOc1ccc(NC(=O)N2CCCC2c2ccsc2)cn1 (centres undefined) | -8.33% |
| CC(C)C(NC(=O)NCC1CC1)c1nnc2n1CCC2 (centres undefined) | -7.44% |
| Cc1oc(-c2nc(C#N)c(NC(C)(C)C)o2)cc1S(=O)(=O)N1CCCC1 | -0.699% |
| CCn1ccnc1CN1CCCN(C(=O)c2ccc(C#N)cc2)CC1 | -6.96% |
| NC(=O)NCC1CCCCN1C(=O)c1cc(F)cc(F)c1 (centres undefined) | -8.15% |
| CC(C)c1n[nH]c(C2CN(CC(=O)N(C)Cc3ccco3)CCO2)n1 (centres undefined) | -5.92% |
| c1csc(CN2C[C@@H]3OCCN(CC4CCCO4)[C@@H]3C2)c1 (some centres undefined) | -6.31% |
| Cc1cc(N2C[C@H](NC(=O)C3(C#N)CCOCC3)[C@@H](C(C)C)C2)ccn1 | -4.1% |
| CC(C)c1ccc(O)c(C(=O)NCc2nncn2C)c1 | -3% |

| SMILES | cytotoxicity at 10 µM |
| --- | --- |
| CN(Cc1cccc(Cl)c1)S(=O)(=O)N1CCOCC1 | -8.2% |
| CCc1ccc(-c2cn(CCSc3ncn[nH]3)nn2)nc1 | -0.89% |
| CC(=O)Nc1ccc(S(=O)(=O)Nc2c(F)cccc2F)cc1 | 12.6% |
| CC1=C(C(=O)N(C)Cc2n[nH]c3c2CCCCC3)C(C)NC(=O)N1 (centres undefined) | -0.178% |
| CC(C)c1ncc(-c2cc(C3CCC3)nc(N)c2C#N)cn1 | -16.1% |
| Cc1nc(CN2CCCC(NCCOc3cccc(C#N)c3)C2)no1 (centres undefined) | -8.36% |
| O=C(Nc1cc(C(F)(F)F)ccc1Cl)c1ccc(N2CCOCC2)nn1 | -9.89% |
| CC(C)(C)S(=O)(=O)c1ccc(N2CCC(n3cncn3)CC2)cn1 | 3.94% |
| O=C(CSc1ccc(F)c(F)c1)NS(=O)(=O)c1ccc2c(c1)OCCO2 | -4.28% |
| CCNC(=O)CCC(=O)NC(Cc1ccccc1)c1sccc1C (centres undefined) | -6.69% |
| Cc1nc(C2CCCN(C(=O)c3ccc(Cl)cn3)C2)no1 (centres undefined) | -10.4% |
| CC(C)NC(=O)C1CN(C(=O)COc2ccccc2)CC12CCOCC2 (centres undefined) | -78.3% |
| CC(C)n1[nH]c(=O)c2c1NC(=O)CC2c1ccc2ncccc2c1 (centres undefined) | 9.76% |
| N#Cc1cc(F)ccc1CN1CCCCC1Cn1cccn1 (centres undefined) | -2.93% |
| Cc1csc(N2CCN(C(=O)Cc3ccc(C)s3)CC2)n1 | -7.05% |
| CN(CCc1ccncc1)C(=O)c1sccc1OC(F)F | -9.32% |
| CCc1nc(CN2CCOC(CNc3cccnn3)C2)cs1 (centres undefined) | -11% |
| Cc1nc2n(n1)CC(NCC(=O)NCC1(c3ccccc3)CC1)CC2 (centres undefined) | -6.52% |
| Cc1cc(Cc2ccc(S(=O)(=O)N3CCSCC3)cc2)c(=O)[nH]n1 | -10% |
| CC(C)C(=O)NC1CCCN(C(=O)c2ccccc2O)C1 (centres undefined) | -2.55% |
| CCC(=O)N1CCC2(CCC(N3CCCC3)c3ccccc32)CC1 (centres undefined) | -6.23% |
| NC(=O)c1ccc(OCC(=O)NS(=O)(=O)c2ccc3c(c2)CCC3)cc1 | -8.89% |

| SMILES | cytotoxicity at 10 µM |
| --- | --- |
| Cc1cc(CNC(=O)NC(C)c2ccccc2)no1 (centres undefined) | 10.4% |
| CCn1cc(CN2CCCN(C(=O)C3=NN(C)C(=O)CC3)CC2)cn1 | 3.54% |
| COC(=O)CC1CCN(C(=O)c2ccccc2-n2nnnc2C)CC1 | -7.27% |
| Cc1cc(F)ccc1N1CCCC(NC2CCOCC2)C1=O (centres undefined) | -11.3% |
| NC(=O)c1ccc(C(=O)N(Cc2ccc(O)cc2)CC2CC2)cc1 | 8.19% |
| CN(C)CCNC(=O)Cn1cnc2cc(NC(=O)C3CC3)ccc21 | -14.3% |
| CCC(C)Oc1ccccc1Cn1cc2[nH]cccc-2c1=O (centres undefined) | -0.0261% |
| Cc1ccc(S(N)(=O)=O)cc1C(=O)N1C[C@@H](CN(C)C)[C@@H](CO)C1 | -0.187% |
| CC(NC(=O)N(C)CCOc1ccccc1F)c1nncn1C (centres undefined) | -9.92% |
| COCCC(Cc1cccc(Br)c1)C(=O)NCC(N)=O (centres undefined) | 9.74% |
| CN1CCC(Oc2ccc(-n3ccnc3-c3nccn3C)cc2)CC1 | -7.41% |
| Cc1nc2n(n1)CC(Nc1nc(-c3ccccc3)no1)CC2 (centres undefined) | 0.658% |
| CC(C)(C)C(=O)N1CCCC1(C(=O)N1CCCC1)c1cnccn1 (centres undefined) | 4.84% |
| CC(c1ccon1)N(C)S(=O)(=O)NCc1ccccc1 (centres undefined) | -0.174% |
| Cc1csc(N2CCCN(C(=O)CCN3CCCC3=O)CC2)n1 | 24.3% |
| CN(C)Cc1cn2c(n1)CN(C(=O)Cc1ccsc1)CC2 | -136% |
| Cc1nc(-c2cccc(C(=O)O)c2)cc(C2CCCN(C(C)C)C2)n1 (centres undefined) | -7.44% |
| CC(=O)NCCc1cc(N2CCN(C(C)=O)CC2)nc(C2CC2)n1 | 2.24% |
| COCCN1CC[C@@H]2OC(COCC(=O)N3CCCC3)CC[C@@H]21 (some centres undefined) | -3.29% |
| CS(=O)(=O)N1CCCC(Cc2ccnc(Nc3ccccn3)c2)C1 (centres undefined) | 5.46% |
| Cc1cc(C)nc(Nc2cc(C3CCCN(C)C3)nc(C)n2)n1 (centres undefined) | -5.12% |
